Legend:
[1] = biological target: T1, Cystic fibrosis transmembrane conductance regulator (Homo sapiens, UniProt P13569); assay: Percent activation of wild type CFTR dependent efflux was determined by measuring the rate of iodide [125I]- efflux from transfected CHO cells; type: functional, cell-based; set-up: concentration or dose not given beside the values
In short: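 CHO cells stably expressing wild-type CFTR (MEM, 7% FBS, 100 μM methotrexate), grown in 24-well plates. Loaded 30 min at 37 °C in efflux buffer (NaCl/KCl/MgCl2/glucose/HEPES, pH 7.4) with 1 μM KI and 125I; medium sampled every 1 min up to 11 min, drug after four baseline aliquots, compounds at 250 μM. Peak efflux rate expressed relative to 5 μM forskolin (=100%); mean ± SEM, n experiments.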
Target sequence in this assay (P13569 whole entry, looked up): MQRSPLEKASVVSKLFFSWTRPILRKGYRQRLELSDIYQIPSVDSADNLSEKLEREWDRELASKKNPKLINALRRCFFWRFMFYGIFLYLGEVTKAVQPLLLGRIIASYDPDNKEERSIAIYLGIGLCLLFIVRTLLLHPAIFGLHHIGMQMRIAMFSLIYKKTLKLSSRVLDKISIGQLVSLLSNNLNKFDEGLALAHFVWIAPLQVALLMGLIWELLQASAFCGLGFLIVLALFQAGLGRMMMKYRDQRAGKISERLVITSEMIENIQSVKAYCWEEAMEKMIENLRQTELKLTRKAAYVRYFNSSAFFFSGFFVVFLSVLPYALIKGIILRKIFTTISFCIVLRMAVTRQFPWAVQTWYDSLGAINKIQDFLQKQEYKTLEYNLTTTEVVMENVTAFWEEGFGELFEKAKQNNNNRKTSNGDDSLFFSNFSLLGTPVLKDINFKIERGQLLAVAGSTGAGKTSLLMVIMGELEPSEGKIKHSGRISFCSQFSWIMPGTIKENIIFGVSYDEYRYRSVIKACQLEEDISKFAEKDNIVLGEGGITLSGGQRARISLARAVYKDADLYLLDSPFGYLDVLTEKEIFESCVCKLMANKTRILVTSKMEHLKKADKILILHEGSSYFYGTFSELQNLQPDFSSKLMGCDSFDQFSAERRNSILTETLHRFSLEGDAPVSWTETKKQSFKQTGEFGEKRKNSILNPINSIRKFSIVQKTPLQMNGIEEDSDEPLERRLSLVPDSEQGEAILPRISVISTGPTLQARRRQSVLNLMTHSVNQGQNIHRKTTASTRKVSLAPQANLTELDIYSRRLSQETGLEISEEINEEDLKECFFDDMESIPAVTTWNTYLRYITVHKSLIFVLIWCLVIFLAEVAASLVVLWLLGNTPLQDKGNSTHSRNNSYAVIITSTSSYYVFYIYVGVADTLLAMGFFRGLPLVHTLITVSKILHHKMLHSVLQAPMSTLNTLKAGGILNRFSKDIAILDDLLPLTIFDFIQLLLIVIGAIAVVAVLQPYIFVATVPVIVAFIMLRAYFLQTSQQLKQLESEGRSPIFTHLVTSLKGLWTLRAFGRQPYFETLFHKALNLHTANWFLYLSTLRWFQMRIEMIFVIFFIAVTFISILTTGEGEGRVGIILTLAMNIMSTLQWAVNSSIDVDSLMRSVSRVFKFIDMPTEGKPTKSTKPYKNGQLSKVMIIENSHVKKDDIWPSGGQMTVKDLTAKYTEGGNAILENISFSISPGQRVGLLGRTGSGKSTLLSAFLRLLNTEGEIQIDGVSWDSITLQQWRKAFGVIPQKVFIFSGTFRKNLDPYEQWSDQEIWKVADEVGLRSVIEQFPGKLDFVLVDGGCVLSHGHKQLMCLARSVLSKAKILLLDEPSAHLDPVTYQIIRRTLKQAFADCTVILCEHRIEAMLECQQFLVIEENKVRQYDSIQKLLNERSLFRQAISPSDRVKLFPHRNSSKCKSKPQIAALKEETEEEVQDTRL

[2] = biological target: Cystic fibrosis transmembrane conductance regulator (Homo sapiens, UniProt P13569, G551D); assay: Half-Maximal effective concentration of compound required to stimulate of G551D-CFTR activity in the presence of 10 uM Fsk; type: functional
Cystic fibrosis transmembrane conductance regulator (Homo sapiens, UniProt P13569, G551D), sequence (P13569 whole entry G551D): as the sequence (P13569 whole entry, looked up) above, with G551D counted along it
In short: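 G551D-CFTR stably expressed in CHO cells. The ¹²⁵I efflux assay was run on a robot: cells were loaded for 30 min at 37 °C in HEPES buffer pH 7.4 containing 1 μM KI and 1 μCi/mL ¹²⁵I, and efflux was sampled each minute for up to 11 min (4 baseline samples). Cells were exposed to 10 μM Fsk, then to increasing compound concentrations. EC50 came from %-of-maximal-effect curves, n = 6, mean ± SEM.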

[3] = biological target: T1, Cystic fibrosis transmembrane conductance regulator; assay: Half-Maximal effective concentration of compound required to stimulate of wild type-CFTR activity in the presence of 1 uM Fsk
Target sequence in this assay (P13569 whole entry): as the sequence (P13569 whole entry, looked up) above

Oc1cc2cccc[n+]2c2cc(F)ccc12
Activation [1]: 16%

Oc1cc2cccc[n+]2c2cccc(Cl)c12
EC50 [2]: > 200 µM | Activation [1]: 20% | EC50 [3]: 146 µM

Oc1c(-c2ccccc2)c2cccc[n+]2c2c(Cl)cccc12
Activation [1]: 6%

CCOC(=O)c1c(O)c2ccc(F)cc2[n+]2ccccc12
Activation [1]: 6%

C=C[C@@]1(C)CC(=O)[C@]2(O)[C@@]3(C)[C@@H](O)CCC(C)(C)[C@@H]3[C@H](O)[C@H](OC(C)=O)[C@@]2(C)O1
Activation [1]: 100%

Oc1cc2cccc[n+]2c2c(Cl)cccc12
EC50 [2]: > 200 µM | Activation [1]: 24% | EC50 [3]: 141 µM

Nc1cc2cccc[n+]2c2cccc(Cl)c12
Activation [1]: < 5%

Oc1cc2cccc[n+]2c2c(F)cccc12
Activation [1]: < 5%

CCCc1c(O)c2cccc(Cl)c2[n+]2ccccc12
EC50 [2]: 48 µM | Activation [1]: 32% | EC50 [3]: 54.2 µM

CCCCc1c(O)c2cccc(Cl)c2[n+]2ccccc12
EC50 [2]: 34 µM | Activation [1]: 45% | EC50 [3]: 23.5 µM

CCCCCc1c(O)c2cccc(Cl)c2[n+]2ccccc12
EC50 [2]: 20 µM | Activation [1]: 38% | EC50 [3]: 21 µM

Oc1cc2cccc[n+]2c2ccc(F)cc12
Activation [1]: 11%

Oc1cc2cccc[n+]2c2ccc(Cl)cc12
Activation [1]: 18%

CCOC(=O)c1c(O)c2cc(F)ccc2[n+]2ccccc12
Activation [1]: < 5%

Oc1cc2cccc[n+]2c2cccc(F)c12
Activation [1]: < 5%

Nc1cc2[n+](c3ccc(Cl)cc13)CCc1c-2[nH]c2ccccc12
Activation [1]: 6%

Nc1cc2[n+](c3cccc(Cl)c13)CCc1c-2[nH]c2ccccc12
Activation [1]: 30%

CCCCc1c(O)c2c(Cl)cccc2[n+]2ccccc12
EC50 [2]: 0.75 µM | Activation [1]: 33% | EC50 [3]: 1.7 µM

Nc1cc2cccc[n+]2c2c(Cl)cccc12
Activation [1]: < 5%

Oc1cc2cccc[n+]2c2cc(Cl)ccc12
Activation [1]: < 5%

CC(C)Cc1c(O)c2cccc(Cl)c2[n+]2ccccc12
EC50 [2]: 32 µM | Activation [1]: 26% | EC50 [3]: 26 µM

CCOC(=O)c1c(O)c2c(F)cccc2[n+]2ccccc12
Activation [1]: 8%

CCOC(=O)c1c(O)c2cccc(F)c2[n+]2ccccc12
EC50 [2]: 95 µM | Activation [1]: 37% | EC50 [3]: 70.5 µM

Nc1cc2[n+](c3c(Cl)cccc13)CCc1c-2[nH]c2ccccc12
Activation [1]: 46%

Oc1c2c3c(ccc[n+]3c3cccc(F)c13)CC2
Activation [1]: < 5%

Cc1c(O)c2cccc(Cl)c2[n+]2ccccc12
Activation [1]: 19%
